From article PMC5402713 (Pain, 2017)

Assays:
mouse TRPM3α2 [1] = target: T1, mouse TRPM3α2 (Mus musculus, UniProt J9SQF3); test: Whole-cell patch-clamp of TRPM3 currents in HEKmTRPM3 cells; assay type: cell-based
human TRPM2 = human TRPM2 (Homo sapiens, UniProt O94759); test: H2O2-induced [Ca2+]i signals in HEK cells expressing human TRPM2; assay type: cell-based; conditions: diclofenac at concentrations above 1 μM, data not shown
TRPA1 = conditions: read-out: EC50 of TRPA1 activation; cited from earlier work
mouse TRPM3α2 [2] = target: T1, mouse TRPM3α2; assay type: cell-based; conditions: for Hill coefficient of TRPM3 inhibition: Fluo-4-loaded HEKmTRPM3 cells, PregS-induced Ca2+ signal; for TRPM3 inhibition relative to mefenamic acid: primary screen, data not shown
human ankyrin-like TRPA1 = human ankyrin-like TRPA1 (Homo sapiens, UniProt O75762); test: Selectivity Ca2+ assay in HEKhTRPA1 cells, AITC-stimulated; assay type: cell-based; conditions: AITC 30 μM; for Inhibition of AITC-induced TRPA1 activation: drug up to 50 μM
human ankyrin-like TRPA1, sequence (O75762 whole entry): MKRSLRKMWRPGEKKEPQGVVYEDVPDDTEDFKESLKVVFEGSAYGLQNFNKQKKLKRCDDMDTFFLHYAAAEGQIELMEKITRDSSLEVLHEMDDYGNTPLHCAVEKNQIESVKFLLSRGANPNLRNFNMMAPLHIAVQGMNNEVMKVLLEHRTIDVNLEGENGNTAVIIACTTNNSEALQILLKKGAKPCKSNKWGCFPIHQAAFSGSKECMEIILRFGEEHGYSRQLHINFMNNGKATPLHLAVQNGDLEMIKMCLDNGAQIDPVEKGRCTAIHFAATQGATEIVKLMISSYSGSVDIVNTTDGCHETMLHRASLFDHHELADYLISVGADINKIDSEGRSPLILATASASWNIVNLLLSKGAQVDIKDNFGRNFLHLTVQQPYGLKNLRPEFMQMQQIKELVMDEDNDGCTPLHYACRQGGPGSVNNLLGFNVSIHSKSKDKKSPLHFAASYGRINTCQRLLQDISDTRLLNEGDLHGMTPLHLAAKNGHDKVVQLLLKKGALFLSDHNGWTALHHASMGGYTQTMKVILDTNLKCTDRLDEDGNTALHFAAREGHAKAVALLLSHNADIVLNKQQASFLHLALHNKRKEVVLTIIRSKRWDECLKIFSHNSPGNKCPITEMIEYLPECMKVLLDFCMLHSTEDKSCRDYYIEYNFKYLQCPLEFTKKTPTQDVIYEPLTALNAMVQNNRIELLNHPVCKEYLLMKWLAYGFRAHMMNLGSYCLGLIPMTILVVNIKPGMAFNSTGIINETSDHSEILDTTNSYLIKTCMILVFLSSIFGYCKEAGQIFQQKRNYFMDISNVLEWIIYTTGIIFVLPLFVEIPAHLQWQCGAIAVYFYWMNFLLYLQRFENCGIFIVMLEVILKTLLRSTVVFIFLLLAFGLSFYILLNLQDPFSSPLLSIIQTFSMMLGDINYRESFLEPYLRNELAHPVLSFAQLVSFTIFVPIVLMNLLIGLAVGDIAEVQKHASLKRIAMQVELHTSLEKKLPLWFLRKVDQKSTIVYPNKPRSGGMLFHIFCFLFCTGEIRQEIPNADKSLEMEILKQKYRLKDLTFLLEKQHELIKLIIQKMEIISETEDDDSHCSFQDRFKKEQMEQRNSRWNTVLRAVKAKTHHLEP
Outline: (§1)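 Stable HEK293 lines expressing human TRPA1, rat TRPV1 or human TRPM8 were loaded in suspension with Fluo-4/AM (4 μM, 30 min, 37°C) and resuspended in HEPES-buffered saline, pH 7.4. Cells were pre-exposed to test compound in 384-well plates. After baseline reading, cells were stimulated with 30 μM AITC (TRPA1), 2 μM capsaicin (TRPV1) or 300 μM menthol (TRPM8). Background-corrected fluorescence was normalized to initial intensity (F/F₀).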

human TRPM8 = human TRPM8 (Homo sapiens, UniProt Q7Z2W7); test: Selectivity Ca2+ assay in HEKhTRPM8 cells, menthol-stimulated; assay type: cell-based; conditions: menthol 300 μM, drug up to 50 μM
human TRPM8, sequence (Q7Z2W7 whole entry): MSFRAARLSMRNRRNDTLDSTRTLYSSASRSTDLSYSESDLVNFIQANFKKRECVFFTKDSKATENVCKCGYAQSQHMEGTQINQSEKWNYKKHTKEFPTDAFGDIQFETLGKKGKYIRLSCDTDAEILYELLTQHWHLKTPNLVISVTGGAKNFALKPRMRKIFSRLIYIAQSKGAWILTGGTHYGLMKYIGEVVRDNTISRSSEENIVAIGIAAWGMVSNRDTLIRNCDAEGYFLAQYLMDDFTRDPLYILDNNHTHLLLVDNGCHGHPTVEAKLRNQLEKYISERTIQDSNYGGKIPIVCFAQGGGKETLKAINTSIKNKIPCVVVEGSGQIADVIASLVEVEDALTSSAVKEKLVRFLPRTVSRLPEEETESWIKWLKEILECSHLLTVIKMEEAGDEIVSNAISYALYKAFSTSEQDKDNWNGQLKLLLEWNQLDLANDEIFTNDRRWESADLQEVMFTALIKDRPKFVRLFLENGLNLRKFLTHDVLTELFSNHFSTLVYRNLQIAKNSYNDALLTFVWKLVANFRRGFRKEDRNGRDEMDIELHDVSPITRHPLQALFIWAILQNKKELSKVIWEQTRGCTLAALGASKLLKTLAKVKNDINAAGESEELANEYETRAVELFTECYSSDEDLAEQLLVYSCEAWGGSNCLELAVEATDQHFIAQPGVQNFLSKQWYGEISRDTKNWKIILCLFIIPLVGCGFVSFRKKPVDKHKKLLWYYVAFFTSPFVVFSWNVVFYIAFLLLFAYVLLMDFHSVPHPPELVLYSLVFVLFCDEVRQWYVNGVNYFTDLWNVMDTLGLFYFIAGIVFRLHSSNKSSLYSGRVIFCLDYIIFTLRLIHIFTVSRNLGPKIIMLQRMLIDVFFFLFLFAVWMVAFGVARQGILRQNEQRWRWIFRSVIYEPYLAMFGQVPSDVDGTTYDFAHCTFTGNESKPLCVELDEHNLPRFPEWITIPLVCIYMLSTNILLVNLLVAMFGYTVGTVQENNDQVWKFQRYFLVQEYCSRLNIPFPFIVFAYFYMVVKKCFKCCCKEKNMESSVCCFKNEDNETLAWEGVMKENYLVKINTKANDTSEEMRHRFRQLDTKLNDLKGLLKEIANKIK
Outline: as §1

[3] = physiological pH, no reference given; cited from earlier work
rat TRPV1 = rat TRPV1 (Rattus norvegicus, UniProt O35433); test: Selectivity Ca2+ assay in HEKrTRPV1 cells, capsaicin-stimulated; assay type: cell-based; conditions: capsaicin 2 μM, drug up to 50 μM
rat TRPV1, sequence (O35433 whole entry): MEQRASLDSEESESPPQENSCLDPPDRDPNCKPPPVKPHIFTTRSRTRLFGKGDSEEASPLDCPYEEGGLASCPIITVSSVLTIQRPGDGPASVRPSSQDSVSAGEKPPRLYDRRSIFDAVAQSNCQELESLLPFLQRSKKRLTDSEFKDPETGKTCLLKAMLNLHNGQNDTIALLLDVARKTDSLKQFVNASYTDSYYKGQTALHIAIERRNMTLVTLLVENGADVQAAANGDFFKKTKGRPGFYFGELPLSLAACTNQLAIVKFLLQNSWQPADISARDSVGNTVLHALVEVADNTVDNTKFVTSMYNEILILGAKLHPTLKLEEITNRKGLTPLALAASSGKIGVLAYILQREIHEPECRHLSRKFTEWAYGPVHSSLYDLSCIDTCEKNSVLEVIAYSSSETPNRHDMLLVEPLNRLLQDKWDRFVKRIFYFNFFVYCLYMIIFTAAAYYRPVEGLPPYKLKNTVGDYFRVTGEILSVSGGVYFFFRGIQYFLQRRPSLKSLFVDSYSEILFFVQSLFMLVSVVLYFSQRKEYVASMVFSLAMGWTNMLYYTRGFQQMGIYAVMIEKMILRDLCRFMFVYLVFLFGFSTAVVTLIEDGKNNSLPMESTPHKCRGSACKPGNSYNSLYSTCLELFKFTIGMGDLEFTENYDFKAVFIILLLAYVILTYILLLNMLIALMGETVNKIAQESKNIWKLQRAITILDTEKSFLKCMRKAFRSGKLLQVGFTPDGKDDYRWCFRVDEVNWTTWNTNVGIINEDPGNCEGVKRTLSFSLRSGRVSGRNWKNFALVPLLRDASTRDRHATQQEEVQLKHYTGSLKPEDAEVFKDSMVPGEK
Outline: as §1

[4] = cited from earlier work
C57BL/6J mice [5] = test: Pregnenolone sulfate-induced chemical pain in mice; assay type: in vivo, mouse; conditions: for Nociception as duration per single response, compared with controls: data not shown
Outline: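 Mice received i.p. test compound (0.5, 2, 10 mg·kg⁻¹, suspended in 0.5% Tween 20) or vehicle. After 20 min, 5 nmol PregS (in sterile water, 10 μL total) was injected into the right hind paw. Over 180 s, observers recorded latency to the first response, number of responses and total duration of licking, lifting and shaking. n = 8 each; mean ± SEM; one-way ANOVA.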

C57BL/6J mice [6] = test: Tail immersion test; assay type: in vivo, mouse; conditions: primidone 1 mg·kg^−1 i.p., 48°C
Outline: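 Tail immersion in male C57BL/6J mice given test compound at 1 mg·kg⁻¹ i.p. or vehicle (0.5% Tween 20). Each mouse was restrained in a 50 mL conical tube, and the distal half of the tail was dipped in water at 48.0 ± 0.5°C. Latency to vigorous tail flexion was recorded, with a 15 s cutoff. n = 10 each; mean ± SEM.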

human TRPM3α2 = human TRPM3α2 (Homo sapiens, UniProt Q9HCF6); assay type: cell-based; conditions: qualitative; PregS 35 μM, primidone 25 μM
Outline: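 HEK293 cells were grown in MEM with Earle's salts, 10% FCS, 2 mM L-glutamine and penicillin/streptomycin. 1–2 days after seeding, they were transfected with 2 μg plasmid encoding human TRPM3α2 C-terminally fused to YFP and used 2 days later. For [Ca²⁺]i measurement, 35 μM PregS and 25 μM test compound were added sequentially. Nontransfected HEK293 cells served as control.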

mouse TRPM3α2 [7] = target: T1, mouse TRPM3α2; assay type: cell-based; conditions: 10 μM primidone, temperature 22 to 37°C, Fura-2
rat DRG neurones = test: Single-cell Fura-2 [Ca2+]i measurement in isolated rat DRG neurones; assay type: cell-based; conditions: 10 μM primidone
C57BL/6J mice [8] = test: Hot plate test; assay type: in vivo, mouse; conditions: 52°C
Outline: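 Male C57BL/6J mice were placed on a 52°C hot plate 20 min after i.p. test compound (0.5, 2, 10 mg·kg⁻¹ in 0.5% Tween 20) or vehicle. Latency to the first nocifensive hind-paw response was recorded, with a 45 s cutoff. Mean ± SEM; one-way ANOVA.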

C57BL/6J mice [9] = test: CFA-induced inflammatory thermal hyperalgesia, hot plate; assay type: in vivo, mouse; conditions: primidone 1 mg·kg^−1 i.p., 24 hours after CFA
C57BL/6J mice [10] = test: Exploratory motor activity; assay type: in vivo, mouse; conditions: primidone 10 mg·kg^−1 i.p., after 120 minutes
Outline: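 Male C57BL/6J mice, 10–12 weeks old. Test compound was suspended in 0.5% Tween 20, which also served as vehicle control, and given i.p. Travelled distance in an opaque open-field box was video-tracked for 5 min, both immediately before the hot plate test and 120 min after dosing. n = 10 each; mean ± SEM; one-way ANOVA.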

T1 sequence (J9SQF3 1-1709 isoform J9SQF3-12): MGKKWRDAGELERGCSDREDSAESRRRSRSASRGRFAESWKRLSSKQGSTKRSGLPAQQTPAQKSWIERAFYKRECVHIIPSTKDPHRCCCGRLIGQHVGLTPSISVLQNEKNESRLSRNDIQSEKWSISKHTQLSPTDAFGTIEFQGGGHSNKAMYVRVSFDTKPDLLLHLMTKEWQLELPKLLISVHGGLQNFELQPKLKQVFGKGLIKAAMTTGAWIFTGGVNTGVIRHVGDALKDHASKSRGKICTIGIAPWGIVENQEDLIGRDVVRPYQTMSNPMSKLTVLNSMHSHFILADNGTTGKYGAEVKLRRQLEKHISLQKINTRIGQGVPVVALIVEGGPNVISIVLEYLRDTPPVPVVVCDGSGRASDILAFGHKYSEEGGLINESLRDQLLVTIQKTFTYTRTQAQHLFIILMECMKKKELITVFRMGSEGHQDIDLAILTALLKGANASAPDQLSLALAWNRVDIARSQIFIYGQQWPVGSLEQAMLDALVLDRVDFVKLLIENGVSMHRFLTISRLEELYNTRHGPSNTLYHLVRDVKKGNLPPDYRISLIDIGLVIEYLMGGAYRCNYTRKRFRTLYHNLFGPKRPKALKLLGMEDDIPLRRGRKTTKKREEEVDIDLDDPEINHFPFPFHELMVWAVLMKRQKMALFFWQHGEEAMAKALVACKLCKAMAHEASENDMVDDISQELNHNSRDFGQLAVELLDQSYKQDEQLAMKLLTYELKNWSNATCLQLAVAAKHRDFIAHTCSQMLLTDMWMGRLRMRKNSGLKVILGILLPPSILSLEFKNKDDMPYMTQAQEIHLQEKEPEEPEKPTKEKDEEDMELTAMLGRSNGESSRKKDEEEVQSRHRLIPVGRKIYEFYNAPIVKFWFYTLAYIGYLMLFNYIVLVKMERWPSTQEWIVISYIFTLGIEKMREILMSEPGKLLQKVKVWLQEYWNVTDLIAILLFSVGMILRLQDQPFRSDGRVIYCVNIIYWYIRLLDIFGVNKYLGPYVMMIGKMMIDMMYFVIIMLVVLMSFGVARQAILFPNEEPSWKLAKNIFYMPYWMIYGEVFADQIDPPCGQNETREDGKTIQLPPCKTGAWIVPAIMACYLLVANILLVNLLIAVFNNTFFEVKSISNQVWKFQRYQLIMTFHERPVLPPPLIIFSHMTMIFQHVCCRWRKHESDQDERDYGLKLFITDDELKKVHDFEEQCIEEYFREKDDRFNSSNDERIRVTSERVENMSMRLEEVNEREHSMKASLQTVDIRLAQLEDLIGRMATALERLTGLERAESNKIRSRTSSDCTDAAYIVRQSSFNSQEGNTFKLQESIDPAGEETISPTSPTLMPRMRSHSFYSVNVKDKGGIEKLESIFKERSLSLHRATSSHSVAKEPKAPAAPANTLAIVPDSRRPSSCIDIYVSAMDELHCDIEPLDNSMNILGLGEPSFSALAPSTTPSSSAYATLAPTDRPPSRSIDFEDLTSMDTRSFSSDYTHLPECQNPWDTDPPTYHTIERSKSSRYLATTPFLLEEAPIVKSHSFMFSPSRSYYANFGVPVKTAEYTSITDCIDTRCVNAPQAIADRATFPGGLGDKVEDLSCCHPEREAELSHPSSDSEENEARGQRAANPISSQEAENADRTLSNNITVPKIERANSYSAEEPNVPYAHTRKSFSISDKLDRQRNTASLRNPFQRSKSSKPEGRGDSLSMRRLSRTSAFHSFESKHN

O=C(O)Cc1ccccc1Nc1c(Cl)cccc1Cl [diclofenac]
Effect on PregS-induced inward and outward currents (mouse TRPM3α2 [1]; 25 μM diclofenac in bath, 35 μM PregS): almost completely abolished | Effect of intracellularly perfused drug on PregS-induced currents (mouse TRPM3α2 [1]; 25 μM diclofenac in pipette solution): did not prevent PregS-induced currents | inhibition at 5 µM (mouse TRPM3α2 [1]; read-out: Inhibition of depolarizing inward currents): ~70% | Inhibition of H2O2-induced [Ca2+]i signals (human TRPM2): partial inhibition | EC50 (TRPA1): 210 µM | Hill coefficient of TRPM3 inhibition (mouse TRPM3α2 [2]): 1.2 ± 0.1 | Attenuation of responses to AITC stimulation (human ankyrin-like TRPA1; diclofenac at concentrations higher than 50 μM): about 50% | Inhibition of menthol-induced TRPM8 activation (human TRPM8): almost unaffected | Share of deprotonized, negatively charged microspecies [3]: > 99%

O=C(O)c1ccccc1Nc1cccc(C(F)(F)F)c1 [flufenamic acid]
TRPM3 inhibition relative to mefenamic acid (mouse TRPM3α2 [2]): less potent and poorly specific TRPM3 inhibitors

CNCCCC12CCC(c3ccccc31)c1ccccc12 [maprotiline]
Inhibition of capsaicin-induced TRPV1 activation (rat TRPV1): no apparent inhibition | Inhibition of AITC-induced TRPA1 activation (human ankyrin-like TRPA1): no apparent inhibition | Inhibition of menthol-induced TRPM8 activation (human TRPM8): no apparent inhibition

CCC1(c2ccccc2)C(=O)NC(=O)NC1=O [phenobarbital]
Plasma concentration of the major active metabolite during primidone therapy [4]: 15 to 40 µM

CCC1(c2ccccc2)C(=O)NCNC1=O [primidone]
Therapeutic plasma concentrations [4]: 20 to 50 µM | Plasma protein binding ([4]; no reference given): less than 10% | Relative distribution volume ([4]; no reference given): 0.6 L/kg | Latency and total response duration to PregS-induced pain (C57BL/6J mice [5]; primidone 0.5 mg·kg^−1 i.p., 20 minutes before PregS 5 nmol i.pl.): significant antinociception | Nociception as duration per single response, compared with controls (C57BL/6J mice [5]; primidone 0.5 mg·kg^−1 i.p.): significantly reduced | Nociception as duration per single response, compared with controls (C57BL/6J mice [5]; primidone 10 mg·kg^−1 i.p.): intensified | Number of responses to PregS (C57BL/6J mice [5]; primidone 0.5, 2 and 10 mg·kg^−1 i.p.): not altered | Latency to tail withdrawal (C57BL/6J mice [6]): prolonged the latency to tail withdrawal | Effect on omega pore-like currents evoked by coapplied PregS and clotrimazole (mouse TRPM3α2 [1]; 10 μM primidone, 40 μM PregS and 10 μM clotrimazole): inhibited | Effect on PregS-induced inward currents (mouse TRPM3α2 [1]; 3 and 5 μM primidone, 35 μM PregS): almost completely abolished | Potency to block TRPM3 currents (mouse TRPM3α2 [1]; electrophysiological recordings): submicromolar potency | Effect on PregS-induced responses at the human TRPM3 channel (human TRPM3α2): confirmed the effectiveness | Inhibition of capsaicin-induced TRPV1 activation (rat TRPV1): no apparent inhibition | Effect on [Ca2+]i during heat-induced TRPM3 activation (mouse TRPM3α2 [7]): rapid and reversible decrease in [Ca^2+]i | Inhibition of [Ca2+]i responses of capsaicin treatment (rat DRG neurones; 2 μM capsaicin, data not shown): not discernibly inhibited | Effect on [Ca2+]i in PregS-responsive DRG neurones (rat DRG neurones; PregS 35 μM): immediate decrease in [Ca^2+]i | Response latency on the hot plate (C57BL/6J mice [8]; primidone 10 mg·kg^−1 i.p.): did not differ from controls | Response latency on the hot plate (C57BL/6J mice [8]; primidone 0.5 and 2 mg·kg^−1 i.p.): prolonged the response latency | IC50 (mouse TRPM3α2 [2]): ~0.6 µM | Hill coefficient of TRPM3 inhibition (mouse TRPM3α2 [2]): 1.4 ± 0.2 | CFA-induced sensitization, hot plate latency (C57BL/6J mice [9]): prevented the signs of CFA-induced sensitization | Inhibition of AITC-induced TRPA1 activation (human ankyrin-like TRPA1): no apparent inhibition | Exploratory activity (travelled distance) (C57BL/6J mice [10]): slight reduction of exploratory activity | Inhibition of menthol-induced TRPM8 activation (human TRPM8): no apparent inhibition

Cc1c(Cl)cccc1Nc1ccccc1C(=O)O [tolfenamic acid]
TRPM3 inhibition relative to mefenamic acid (mouse TRPM3α2 [2]): less potent and poorly specific TRPM3 inhibitors
